How the values were obtained:
[1] = system: MIA PaCa-2; experiment: Cytotoxicity against human MIA PaCa2 cells after 4 hrs by MTT assay; type: functional, cell-based; conditions: MIA PaCa-2, 4 h
[2] = system: MIA PaCa-2; experiment: Cytotoxicity against human MIA PaCa2 cells after 72 hrs by MTT assay; type: functional, cell-based; conditions: MIA PaCa-2, 72 h
[3] = molecular target: NAD(P)H dehydrogenase [quinone] 1 (Homo sapiens) (UniProt P15559); experiment: Inhibition of human recombinant NQO1 expressed in MIA PaCa2 cells at 10 to 100 nM after 1 hrs; type: cell-based; conditions: MIA PaCa-2
Outline: (§1)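 MIA PaCa-2 cells (1×10^6, plated the day before) exposed to indolequinone (1 nM–10 μM) in complete medium for 1 h. Cells then washed in PBS, scraped into 50 mM K phosphate pH 7.4 with 250 mM sucrose and 5 μM FAD, and sonicated on ice. NQO1 activity in sonicates measured as 0.2 mM NADH-dependent reduction of 40 μM DCPIP, read at 600 nm for 1 min at 32 °C.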

[4] = molecular target: NAD(P)H dehydrogenase [quinone] 1 (Homo sapiens) (UniProt P15559); experiment: Inhibition of human recombinant NQO1 expressed in MIA PaCa2 cells at <10 nM after 1 hrs; type: cell-based; conditions: MIA PaCa-2; outline: as §1
[5] = molecular target: NAD(P)H dehydrogenase [quinone] 1 (Homo sapiens) (UniProt P15559); experiment: Inhibition of human recombinant NQO1 expressed in MIA PaCa2 cells at 5000 to 10000 nM after 1 hrs; type: cell-based; conditions: MIA PaCa-2; outline: as §1

Sequence of NAD(P)H dehydrogenase [quinone] 1 (Homo sapiens) (P15559 whole entry): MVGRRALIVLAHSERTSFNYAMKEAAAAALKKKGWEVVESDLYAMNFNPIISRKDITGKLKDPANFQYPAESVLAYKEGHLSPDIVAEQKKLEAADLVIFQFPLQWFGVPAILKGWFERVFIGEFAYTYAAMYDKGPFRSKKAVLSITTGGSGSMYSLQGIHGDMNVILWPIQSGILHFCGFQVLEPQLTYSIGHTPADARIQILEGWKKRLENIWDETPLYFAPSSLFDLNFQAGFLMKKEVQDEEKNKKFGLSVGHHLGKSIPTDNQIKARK

SMILES: COC1=CC(=O)c2c(c(COc3ccccc3[N+](=O)[O-])c(C)n2C)C1=O
- IC50 [1]: 345 nM
- IC50 [2]: 104 nM

SMILES: COC1=CC(=O)c2c(COc3ccccc3)c(C)n(C)c2C1=O
- IC50 [1]: 4560 nM
- IC50 [2]: 409 nM

SMILES: O=[N+]([O-])c1ccc(O)c([N+](=O)[O-])c1 [2,4-DINITROPHENOL]
- IC50 [1]: 15900 nM
- IC50 [2]: 22100 nM

SMILES: O=[N+]([O-])c1cccc(O)c1 [3-NITRO-PHENOL]
- IC50 [1]: 7130 nM
- IC50 [2]: 13900 nM

SMILES: COC1=CC(=O)c2c(COc3ccc([N+](=O)[O-])cc3F)c(C)n(C)c2C1=O
- inhibition [3]: > 90%
- IC50 [1]: 529 nM
- IC50 [2]: 417 nM

SMILES: Oc1cccnc1
- IC50 [1]: 56500 nM
- IC50 [2]: 73100 nM

SMILES: COC1=CC(=O)c2c(COc3ccncc3)c(C)n(C)c2C1=O
- inhibition [3]: > 90%
- IC50 [1]: 2560 nM
- IC50 [2]: 3270 nM

SMILES: COC1=CC(=O)c2c(c(COc3ccccn3)c(C)n2C)C1=O
- inhibition [4]: > 90%

SMILES: Oc1ccc(F)cc1
- IC50 [1]: 12400 nM
- IC50 [2]: 13200 nM

SMILES: COC1=CC(=O)c2c(c(COc3ccccc3)c(C)n2C)C1=O
- IC50 [1]: 1380 nM
- IC50 [2]: 962 nM

SMILES: Oc1ccc(C(F)(F)F)cc1
- IC50 [1]: 13100 nM
- IC50 [2]: 32900 nM

SMILES: COC1=CC(=O)c2c(c(COc3cccnc3)c(C)n2C)C1=O
- inhibition [3]: > 90%
- IC50 [1]: 904 nM
- IC50 [2]: 562 nM

SMILES: COC1=CC(=O)c2c(COc3ccc(N)cc3)c(C)n(C)c2C1=O
- IC50 [1]: 504 nM
- IC50 [2]: 160 nM

SMILES: Nc1ccc(O)cc1 [4-AMINOPHENOL]
- IC50 [1]: 42000 nM
- IC50 [2]: 42200 nM

SMILES: Oc1c(F)cc(F)cc1F
- IC50 [1]: 36400 nM
- IC50 [2]: 38100 nM

SMILES: COC1=CC(=O)c2c(COc3cccnc3)c(C)n(C)c2C1=O
- IC50 [1]: 2480 nM
- IC50 [2]: 1820 nM

SMILES: O=[N+]([O-])c1ccccc1O [NITROPHENOLATE]
- IC50 [1]: 6080 nM
- IC50 [2]: 16400 nM

SMILES: COC1=CC(=O)c2c(c(COc3cccc([N+](=O)[O-])c3)c(C)n2C)C1=O
- inhibition [3]: > 90%
- IC50 [1]: 352 nM
- IC50 [2]: 258 nM

SMILES: N#Cc1ccc(O)cc1 [4-CYANOPHENOL]
- IC50 [1]: 56800 nM
- IC50 [2]: 73300 nM

SMILES: Oc1ccccn1
- IC50 [1]: 68100 nM
- IC50 [2]: 68800 nM

SMILES: Oc1ccc(F)cc1F
- IC50 [1]: 14800 nM
- IC50 [2]: 20800 nM

SMILES: COC1=CC(=O)c2c(COc3ccc(F)cc3)c(C)n(C)c2C1=O
- inhibition [5]: > 90%
- IC50 [1]: 905 nM
- IC50 [2]: 493 nM

SMILES: O=[N+]([O-])c1ccc(O)c(F)c1
- IC50 [1]: 14300 nM
- IC50 [2]: 19200 nM

SMILES: COC1=CC(=O)c2c(COc3ccccc3[N+](=O)[O-])c(C)n(C)c2C1=O
- inhibition [3]: > 90%
- IC50 [1]: 363 nM
- IC50 [2]: 178 nM

SMILES: COC1=CC(=O)c2c(COc3ccc(C#N)cc3)c(C)n(C)c2C1=O
- IC50 [1]: 463 nM
- IC50 [2]: 192 nM

SMILES: COC1=CC(=O)c2c(COc3ccc(C(F)(F)F)cc3)c(C)n(C)c2C1=O
- inhibition [5]: > 90%
- IC50 [1]: 496 nM
- IC50 [2]: 311 nM

SMILES: COC1=CC(=O)c2c(COc3ccc([N+](=O)[O-])cc3)c(C)n(C)c2C1=O
- inhibition [3]: > 90%
- IC50 [1]: 638 nM
- IC50 [2]: 355 nM

SMILES: COC1=CC(=O)c2c(COc3c(F)cc(F)cc3F)c(C)n(C)c2C1=O
- inhibition [3]: > 90%
- IC50 [1]: 452 nM
- IC50 [2]: 212 nM

SMILES: COC1=CC(=O)c2c(COc3ccc(F)cc3F)c(C)n(C)c2C1=O
- inhibition [3]: > 90%
- IC50 [1]: 255 nM
- IC50 [2]: 75 nM

SMILES: COC1=CC(=O)c2c(c(COc3ccc([N+](=O)[O-])cc3F)c(C)n2C)C1=O
- IC50 [1]: 4650 nM
- IC50 [2]: 3560 nM

SMILES: COC1=CC(=O)c2c(c(C(C)Oc3ccc([N+](=O)[O-])cc3)c(C)n2C)C1=O (stereo not given)
- IC50 [1]: 1830 nM
- IC50 [2]: 1700 nM

SMILES: COC1=CC(=O)c2c(COc3cccc([N+](=O)[O-])c3)c(C)n(C)c2C1=O
- inhibition [3]: > 90%
- IC50 [1]: 351 nM
- IC50 [2]: 257 nM

SMILES: O=[N+]([O-])c1ccc(O)cc1 [P-NITROPHENOL]
- IC50 [1]: 11000 nM
- IC50 [2]: 13000 nM

SMILES: COC1=CC(=O)c2c(COc3ccccn3)c(C)n(C)c2C1=O
- inhibition [3]: > 90%
- IC50 [1]: 9580 nM
- IC50 [2]: 2390 nM

SMILES: Oc1ccncc1
- IC50 [1]: 43200 nM
- IC50 [2]: 17800 nM

SMILES: COC1=CC(=O)c2c(c(COc3ccc([N+](=O)[O-])cc3)c(C)n2C)C1=O
- inhibition [3]: > 90%
- IC50 [1]: 629 nM
- IC50 [2]: 508 nM

SMILES: COC1=CC(=O)c2c(c(COc3c(F)cc(F)cc3F)c(C)n2C)C1=O
- IC50 [1]: 427 nM
- IC50 [2]: 86 nM

SMILES: COC1=CC(=O)c2c(c(COc3ccncc3)c(C)n2C)C1=O
- IC50 [1]: 2010 nM
- IC50 [2]: 2170 nM

SMILES: Oc1ccccc1 [PHENOL]
- IC50 [1]: 16500 nM
- IC50 [2]: 16000 nM

Reference: ChEMBL document CHEMBL1138238, “Synthesis and evaluation of 3-aryloxymethyl-1,2-dimethylindole-4,7-diones as mechanism-based inhibitors of NAD(P)H:quinone oxidoreductase 1 (NQO1) activity” (J Med Chem, 2007)
